Assay outcomes (PubChem)
hERG protect – hERG (human) protection from proarrhythmic block; Q12809; CHO-hERG, FluxOR thallium flux, dofetilide IC70 present; activation (rescue from dofetilide block), less the hit threshold, % at 10 µM; 310,000 tested, 0.51% active; AID 1511;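 active = activation above the mean of controls blocked by dofetilide plus 5 SD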;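 also: thallium influx through hERG after potassium depolarization seen as dye fluorescence rise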
Target sequence (Q12809 whole entry, looked up): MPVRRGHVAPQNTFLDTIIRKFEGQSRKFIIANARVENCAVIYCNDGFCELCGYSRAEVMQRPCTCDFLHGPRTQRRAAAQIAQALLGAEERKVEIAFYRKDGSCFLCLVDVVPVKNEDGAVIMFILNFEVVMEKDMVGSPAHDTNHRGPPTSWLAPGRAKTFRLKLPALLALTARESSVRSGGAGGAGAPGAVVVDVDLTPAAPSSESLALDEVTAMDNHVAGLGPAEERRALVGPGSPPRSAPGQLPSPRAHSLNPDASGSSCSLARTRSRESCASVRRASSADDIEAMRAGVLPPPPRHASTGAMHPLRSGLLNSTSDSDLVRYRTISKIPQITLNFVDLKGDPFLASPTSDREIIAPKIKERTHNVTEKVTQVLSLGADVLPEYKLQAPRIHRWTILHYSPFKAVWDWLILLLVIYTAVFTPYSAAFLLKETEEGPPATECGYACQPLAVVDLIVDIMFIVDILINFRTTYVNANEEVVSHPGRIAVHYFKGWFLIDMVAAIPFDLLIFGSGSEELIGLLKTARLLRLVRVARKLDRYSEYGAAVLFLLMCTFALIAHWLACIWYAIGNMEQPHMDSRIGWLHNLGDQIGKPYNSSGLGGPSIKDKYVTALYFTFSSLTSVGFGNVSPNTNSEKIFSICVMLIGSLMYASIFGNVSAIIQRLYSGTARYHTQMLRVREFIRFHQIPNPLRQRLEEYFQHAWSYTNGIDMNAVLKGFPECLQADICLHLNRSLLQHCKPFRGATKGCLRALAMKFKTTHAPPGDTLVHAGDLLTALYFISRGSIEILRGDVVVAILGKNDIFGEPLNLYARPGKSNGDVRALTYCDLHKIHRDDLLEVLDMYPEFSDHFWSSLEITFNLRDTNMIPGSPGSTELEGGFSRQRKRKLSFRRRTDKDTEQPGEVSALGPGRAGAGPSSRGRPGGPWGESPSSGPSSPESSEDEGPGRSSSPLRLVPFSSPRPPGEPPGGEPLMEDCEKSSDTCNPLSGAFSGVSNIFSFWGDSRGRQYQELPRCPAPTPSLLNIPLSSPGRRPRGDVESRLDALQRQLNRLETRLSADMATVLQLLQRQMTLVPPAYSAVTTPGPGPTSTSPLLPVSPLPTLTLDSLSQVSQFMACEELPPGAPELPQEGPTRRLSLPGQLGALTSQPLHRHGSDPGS
KCNK9 block – inhibitors of human KCNK9 two-pore domain potassium channel; Q9NPC2; HEK293 KCNK9, FluxOR thallium flux fluorescence; hits give low values; 310,000 tested, 1.2% active; AID 488922; B-score at 10 µM;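 active = ratio B-score over 3 SD below the library mean, with starting fluorescence within 5 SD of its mean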;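 also: negative B-score means less thallium flux so channel inhibition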
KCNK3 inh – human KCNK3 channel inhibition, primary screen; 340,000 tested, 0.84% active; O14649; B-score at 10 µM; CHO-KCNK3 thallium flux, FluxOR fluorescence; hits give low values;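 active = B-score under library mean minus 4 SD, starting fluorescence ratio at most library mean plus 5 SD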;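 also: more negative B-score means stronger inhibition of thallium flux through KCNK3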
KCNQ1 block – blocks the human KCNQ1 potassium channel. P51787. CHO-K1 KCNQ1, FluxOR thallium flux fluorescence; hits give high values. B-score at 10 µM. 310,000 tested, 1.3% active. AID 2642;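 active = compounds whose thallium flux B-score, printed positive for inhibition, exceeds three library SD while starting fluorescence stays within three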;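 also: channel opened by potassium depolarization with thallium stimulus after 20 min compound exposure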
KCNQ1 act – human KCNQ1 channel potentiation or activation | P51787 | CHO-K1 KCNQ1, thallium flux FluxOR fluorescence; hits give high values | B-score at 10 µM | 310,000 tested, 0.35% active | AID 2648;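 active = fluorescence ratio B-score, a plate-corrected score, at least three library SD, with initial intensity B-score within 5 SD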
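Medium – assay buffer, equal DMSO in all wells · Material – CHO-K1 cell line with stable KCNQ1 potassium channel expression · Signal – kinetic FluxOR thallium fluorescence, 10-s 1-Hz baseline, 110-s post-stimulus read · Compound – single concentration per compound, DMSO matched to controls · Schedule – 37 °C overnight plating, 90-min dark dye load, 20-min compound pretreatment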
The depositor's hits bear a star; i = inactive; x = no result given. A selection: hits, their analogues and other compounds. The true share with any hit is near 3.1%.

SMILES	hERG protect	KCNK9 block	KCNK3 inh	KCNQ1 block	KCNQ1 act
CCCCOc1ccc(-c2c(C#N)c(N)[nH]c(=S)c2C#N)cc1	8.4*	i	i	i	i
CC(C)c1ccc(NC(=O)CSc2nc3ccccc3nc2N2CCCC2)cc1	-9.2	i	i	i	i
CC(C)(C)n1nnnc1C(c1cccs1)N(Cc1cccnc1)Cc1ccco1 (stereo not drawn)	-8.9	-7.16*	i	i	i
O=C(CN1c2cccc3cccc(c23)S1(=O)=O)Nc1ccccc1	-4.9	i	i	i	i
CC(C)C(=O)Nc1ccc2c(c1)Cc1cc(NC(=O)C(C)C)ccc1-2	6.0*	i	i	i	i
O=C(NNC(=O)c1ccncc1)NC1CCCCC1	8.7*	i	i	i	i
COC(=O)N1C(=O)[C@](Cc2ccccc2)(c2ccccc2)N1C(=O)OC	-3.2	i	i	i	i
COc1ccc(C(=O)NCC(=O)OCC(=O)Nc2sccc2C#N)cc1OC	-9.3	i	i	i	i
Cc1nc2ccccc2c2c1C(=O)N(C)C2=O	5.7*	i	i	i	i
CCCCOc1ccc(C(=O)NNC(=O)c2cnccn2)cc1OC	x	x	i	x	x
CCc1ccc2c(c1)c(N=NC1=NC(=O)CS1)c(O)n2C	0.8	i	i	i	13*
COCCNC(=O)C(c1ccc(C)o1)N(Cc1ccc(OC)cc1)C(=O)Cn1nnc2ccccc21 (stereo not drawn)	6.5*	i	i	i	i
CC(=O)c1c(C)[nH]c(C(=O)Nc2nc(-c3ccc(-c4ccccc4)cc3)cs2)c1C	-28.9	i	i	8*	i
CC1CCC(NC(=O)c2cc3ccccc3cc2O)CC1 (stereo not drawn)	x	x	-10.9*	x	x
c1ccc2c(NCCc3c[nH]c4ccccc34)c3ccccc3nc2c1	-16.9	i	i	7*	i
Cc1cc(=O)oc2cc(OCC(=O)Nc3c(C)n(C)n(-c4ccccc4)c3=O)c(Cl)cc12	x	x	i	x	x
COc1ccc(C(=O)NCc2ccc3c(c2)OCO3)cc1	-8.4	i	i	i	i
Cc1nn(Cc2ccccc2Cl)c2sc(C(=O)Nc3ccccc3N3CCOCC3)cc12	-6.6	i	i	6*	i
O=C(C1CCN(S(=O)(=O)c2ccc(Br)s2)CC1)N1CCCCC1	-5.6	i	i	i	i
O=C(c1sc2ccccc2c1Cl)N(Cc1ccccc1Cl)C1CCS(=O)(=O)C1 (stereo not drawn)	-6.1	-6.79*	i	i	i
CCOc1ccc(S(=O)(=O)N(C)CC(=O)NCc2ccccn2)cc1Cl	-7.8	i	i	i	i
CCOC(=O)C1=C(C)NC(=S)NC1c1ccc(OCC(=O)N2CCCCCC2)c(OC)c1 (stereo not drawn)	-10.5	i	i	i	i
CCOC(=O)c1c(NC(=O)COC(=O)c2cc(OC)c(OC)cc2[N+](=O)[O-])sc(C)c1C	-4.8	i	i	i	i
COc1ccc(C(=O)NNC(=O)C(=O)Nc2cccc3ccccc23)cc1	30.8*	i	i	i	34*
Cc1c(C(=O)NCCSCc2ccc(Cl)cc2Cl)cccc1[N+](=O)[O-]	10.0*	i	i	i	i
SMILES	hERG protect	KCNK9 block	KCNK3 inh	KCNQ1 block	KCNQ1 act
COc1ccc(/C=N/NC(=O)c2cccnc2)cc1CN1CCN(c2ccc(F)cc2)CC1	-11.8	i	i	i	i
O=C(NCc1ccccn1)c1cc(Cl)ccc1OCc1ccccc1	-27.1	i	i	i	i
CC(=O)OCC=C1CCC2C3CC(C)C4=CC(=O)CCC4(C)C3C(O)CC12C (stereo not drawn)	x	x	i	x	x
CC(C)c1cc(C(=O)NCCc2ccccc2)no1	-9.1	i	i	i	i
COc1ccc(-c2cc(-c3nc4ccccn4c3NCc3ccccc3)ccc2OC)cc1	x	x	-8.7*	x	x
OC1(c2ccc(OC(F)F)cc2)CSC(=Nc2cccnc2)N1C1CC1 (stereo not drawn)	-12.8	i	i	i	i
C=CCN(CC=C)C(=S)NC(=O)c1ccc(OC)c(Br)c1	33.3*	i	i	i	32*
CC(C)Cc1nnc(NC(=O)CCC(=O)NCCc2ccc(Cl)cc2)s1	0.5	i	i	i	i
Cc1cc(/C=C2\SC(=S)N(C)C2=O)c(C)n1-c1ccc(O)cc1	-13.2	i	i	6*	i
O=C(Nc1cccnc1)c1cc(-c2cccc(Cl)c2)on1	-1.8	i	i	i	i
S=c1[nH]cnc2scc(-c3ccc(Cl)cc3)c12	23.4*	i	i	i	19*
N#CCCn1cc(C(=O)Nc2ccccc2Br)c(-c2cccs2)n1	-10.4	-7.34*	i	i	i
Cc1cc(Sc2nc(N)ncc2[N+](=O)[O-])ncn1	-15.5	i	i	i	i
Cc1ccc(C(=O)Sc2cccccc2=O)cc1	5.5*	i	i	i	15*
O=C(COC(=O)C1CC(=O)N(c2ccc3c(c2)OCCO3)C1)NC1CCCc2ccccc21 (stereo not drawn)	-4.3	i	i	i	i
CC(NC(=O)COC(=O)c1cccs1)c1ccccc1 (stereo not drawn)	-1.2	i	i	i	i
Cc1cc(NC(=O)CSc2nc3ccccc3n2CCC#N)no1	4.9*	i	i	i	i
COc1ccc(-c2nn(-c3ccccc3)cc2/C=C/C(=O)NCCCn2ccnc2)cc1OC	-36.4	i	i	7*	i
Cc1ccc2nc(NC(=O)C3CCN(S(=O)(=O)c4cc([N+](=O)[O-])ccc4Cl)CC3)sc2c1	-7.1	i	i	9*	i
C=CCNc1nc(SC)nc2ccsc12	-7.3	i	i	i	i
CNc1ccccc1C(C)(C)c1cc(-c2cccc([N+](=O)[O-])c2)no1	0.7	i	i	i	i
Cn1nc(-c2ccccc2)c(CSc2ccccc2Cl)c1Cl	-3.8	-7.61*	i	i	i
c1ccc(CCCNc2ncnc3nc[nH]c23)cc1	6.0*	i	i	i	i
Cc1ccc(/C=C/C2=Cc3c(sc(NC(=O)CSc4n[nH]c(N)n4)c3C#N)C(C)(C)C2)o1	-15.0	i	x	6*	i
COc1ccc(C(=O)N2CCN(CCc3ccccc3)CC2)cc1[N+](=O)[O-]	-10.0	i	i	i	i
CCCN1C2CCCC1CC(NC(=O)c1ccccc1OCC)C2 (stereo not drawn)	-11.5	i	i	i	i
CC(=O)c1ccc(S(=O)(=O)NC2CC(=O)N(c3cccc(F)c3)C2)cc1 (stereo not drawn)	-15.4	i	i	i	i
Cc1ccc(C)c(OCCNc2ccc([N+](=O)[O-])cn2)c1	-3.5	i	i	i	i
